For 27 molecules, IC50 results are on record in ChEMBL document CHEMBL1139840, “Design and synthesis of glycoside inhibitors of glioma and melanoma growth” (2007).

One assay has as its system A-375. Kind of assay: Antimitotic activity against human A375 cells by [3H]thymidine incorporation assay. The conditions noted are these: A-375, 24 h, read-out: ID50 (the source's name). Type of assay: functional. The method in brief:
(§1)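 Cells seeded at 1 × 10⁴/well in DMEM with 10% FCS and left 6 h to attach, then serum-starved 36 h. Compounds added in DMEM with 1% FCS, in triplicate, for 24 h. A 6 h [³H]thymidine pulse (0.5 µCi/well) followed, then SDS lysis and scintillation counting. % inhibition was scaled between 10% FCS (high) and serum-free (low) controls. ID₅₀ came from sigmoidal fits of triplicate dose-response data.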

The next assay relates to C6. Description: Antimitotic activity against rat C6 cells by [3H]thymidine incorporation assay. The format is functional. The conditions noted are these: C6, 24 h, read-out: ID50 (the source's name). An outline of the steps: as §1
Assay [1] is described as follows: Antimitotic activity against human U373 cells by [3H]thymidine incorporation assay. Type of assay: functional, U-373MG ATCC. The conditions noted are these: U373 MG, read-out: ID50 (the source's name). Background: Dividing cells build labelled thymidine or BrdU into new DNA.
Assay [2] is described as follows: Antimitotic activity against rat stromal cells by [3H]thymidine incorporation assay. The conditions noted are these: read-out: ID50 (the source's name). Type of assay: functional.

Regarding `CCCCCCCCCCCCCCCCO[C@H]1O[C@H](COCC(CO)(CO)COS(=O)(=O)O)[C@@H](O)[C@H](O)[C@H]1NC(=O)CCCC`, the IC50 was 2.3 µM with A-375, 11 µM in the assay with C6 and 3.2 µM in assay [1].
On to `CC(=O)N[C@H]1[C@@H](OCCCCc2ccccc2)O[C@H](CO)[C@@H](O)[C@@H]1O`, for which the IC50 (with A-375; in the assay with C6; in assay [1]) was above 50 µM each time.
Regarding `CCCCCCCCO[C@H]1O[C@H](CO)[C@@H](O)[C@H](O)[C@H]1NC(C)=O`, the IC50 (in the assay on A-375; in the assay with C6; in assay [1]) was above 50 µM in each case.
In the case of `CC(=O)N[C@H]1[C@@H](OCc2ccccc2)O[C@H](CO)[C@@H](O)[C@@H]1O`, the IC50 (in the assay on A-375; in the assay on C6; in assay [1]) was above 50 µM each time.
Consider `CCCCC(=O)N[C@H]1[C@@H](OCCc2ccccc2)O[C@H](COCC(CO)(CO)COS(=O)(=O)O)[C@@H](O)[C@@H]1O`, for which the IC50 in the assay on A-375 worked out at 9.3 µM; in the assay with C6 it was 8.6 µM; in assay [1] it was 6.7 µM.
Take `CCCCCCCCCCCCCCCCO[C@H]1O[C@H](CO)[C@@H](O)[C@H](O)[C@H]1NC(C)=O`: the IC50 was 29.3 µM with A-375, 13 µM with C6 and above 50 µM in assay [1].
Taken in the same sequence, the figures for `CCCCCCCCO[C@H]1O[C@H](CO)[C@@H](O)[C@H](O)[C@H]1NC(=O)c1ccccc1` were above 50 µM, above 50 µM and above 50 µM.
In the case of `CCCCCCCCCCCCCCCCO[C@H]1O[C@H](COCC(O)CO)[C@@H](O)[C@H](O)[C@H]1NC(=O)CCCC` (stereo not given in full), the IC50 in the assay on A-375 was 3 µM; in assay [1] it was 4.6 µM.
For the molecule `CCCCCCCCCCCCCCCCO[C@H]1O[C@H](COCC(CO)(CO)CO)[C@@H](O)[C@H](O)[C@H]1NC(=O)CCCC`, the results for the IC50 (with A-375; in the assay on C6; in assay [1]) were 17 µM, 18.3 µM and 27.3 µM, respectively.
On to `CCCCCCCCCCCCCCCCO[C@H]1O[C@H](COC[C@H](O)CO)[C@@H](O)[C@H](O)[C@H]1NC(=O)CCCC`, for which the figures for the IC50 (in the assay on A-375; in assay [1]) were 2.2 µM and 4.9 µM, respectively.
`C=CCCC(=O)N[C@H]1[C@@H](OCCCCCCCCCCCCCCCC)O[C@H](CO)[C@@H](O)[C@@H]1O`: the IC50 (in the assay on A-375; in the assay with C6; in assay [1]) was above 50 µM throughout.
On to `CCCCCCCC/C=C\CCCCCCCC(=O)N[C@H]1[C@@H](OCCCCCCCC)O[C@H](CO)[C@@H](O)[C@@H]1O`, for which the IC50 amounted to 6 µM in the assay with A-375, 12 µM in the assay with C6 and 13.3 µM in assay [1].
For `C=CCCC(=O)N[C@H]1[C@@H](OCCc2ccccc2)O[C@H](COS(=O)(=O)O)[C@@H](O)[C@@H]1O`, the IC50 (with A-375; in the assay on C6; in assay [1]) was above 50 µM in each case.
For `C=CCCC(=O)N[C@H]1[C@@H](OCCc2ccccc2)O[C@H](CO)[C@@H](O)[C@@H]1OS(=O)(=O)O`, the IC50 (with A-375; with C6; in assay [1]) was above 50 µM each time.
For the molecule `C=CCCC(=O)N[C@H]1[C@@H](OCCCCCCCCCCCCCCCC)O[C@H](CO)[C@@H](O)[C@@H]1OS(=O)(=O)O`, the values for the IC50 (in the assay on A-375; in the assay on C6; in assay [1]) were 7.2 µM, 22.6 µM and 33 µM, respectively.
On to `CCCCCCCC/C=C\CCCCCCCCO[C@H]1O[C@H](COS(=O)(=O)O)[C@@H](O)[C@H](O)[C@H]1NC(C)=O`, for which the IC50 is 0.6 µM with A-375, 13 µM in the assay with C6, 40 µM in assay [2] and 13 µM in assay [1].
Regarding `CCCCCCCC/C=C\CCCCCCCC(=O)N[C@H]1[C@@H](OCCCCCCCC)O[C@H](COCC(CO)(CO)CO)[C@@H](O)[C@@H]1O`, the IC50 is 13.3 µM in the assay with A-375, 11.9 µM with C6 and 20.6 µM in assay [1].
Turning to `CC(=O)N[C@H]1[C@@H](OCCc2ccccc2)O[C@H](CO)[C@@H](O)[C@@H]1O`, the IC50 (in the assay on A-375; in the assay on C6; in assay [1]) was above 50 µM in each case.
For `CCCCCCCC/C=C\CCCCCCCC(=O)N[C@H]1[C@@H](OCCCCCCCC)O[C@H](CO)[C@@H](O)[C@@H]1OS(=O)(=O)O`, the IC50 in the assay with A-375 amounted to 16 µM; in the assay on C6, 5.4 µM; in assay [1] it was 15.6 µM.
Taken in the same sequence, the figures for `CCCCCCCC/C=C\CCCCCCCC(=O)N[C@H]1[C@@H](OCCCCCCCC)O[C@H](COS(=O)(=O)O)[C@@H](O)[C@@H]1O` were 15.6 µM, 5.6 µM and 12.6 µM.
`CCCCCCCCCCCCCCCCO[C@H]1O[C@H](COC[C@@H](O)CO)[C@@H](O)[C@H](O)[C@H]1NC(=O)CCCC`: the IC50 with A-375 amounted to 3.4 µM; in assay [1] it was 5.6 µM.
`CCCCC(=O)N[C@H]1[C@@H](OCCc2ccccc2)O[C@H](COCC(CO)(CO)CO)[C@@H](O)[C@@H]1O`: the IC50 (in the assay with A-375; in the assay with C6; in assay [1]) was above 50 µM in each case.
On to `CCCCCCCC/C=C\CCCCCCCCO[C@H]1O[C@H](CO)[C@@H](O)[C@H](O)[C@H]1NC(C)=O`, for which the IC50 in the assay on A-375 stood at 4.8 µM; in the assay with C6, 1.3 µM; in assay [2], 10 µM; in assay [1], 4.6 µM.
In the case of `CCCCCCCC/C=C\CCCCCCCCO[C@H]1O[C@H](CO)[C@@H](O)[C@H](OS(=O)(=O)O)[C@H]1NC(C)=O`, the values for the IC50 (with A-375; in the assay with C6; in assay [1]) were 2.1 µM, 12.3 µM and 9.6 µM, respectively.
For `C=CCCC(=O)N[C@H]1[C@@H](OCCc2ccccc2)O[C@H](CO)[C@@H](O)[C@@H]1O`, the IC50 (with A-375; in the assay on C6; in assay [1]) was above 50 µM in each case.
In the case of `CCCCC(=O)N[C@H]1[C@@H](OCCc2ccccc2)O[C@H](COCC(O)CO)[C@@H](O)[C@@H]1O` (mixture of isomers), the IC50 (in the assay with A-375; with C6; in assay [1]) was above 50 µM each time.
As to `CCCCCCCCCCCCCCCCO[C@H]1O[C@H](COCC(O)CO)[C@@H](O)[C@H](O)[C@H]1NC(=O)CCCCCCCCCCCCCCC` (mixture of isomers), the values for the IC50 (in the assay with A-375; in the assay with C6; in assay [1]) were 9.3 µM, 2.6 µM and 3.3 µM, respectively.
